Source: ChEMBL document CHEMBL3351892, “Synthesis and structure-activity relationship of non-peptidic antagonists of neuropilin-1 receptor” (Bioorg Med Chem Lett, 2014)

Legend:
[1] = tested on: HUVEC; test: Inhibition of cell proliferation of HUVEC after 72 hrs by crystal violet adhesion based colorimetric assay; format: functional; conditions: Homo sapiens
Outline: (§1)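 Crystal violet adhesion: HUVEC 3 × 10^3, MDA-MB-231 5 × 10^3 cells/well, treated 72 h at varied concentrations (up to 10 µM); fixed 4% paraformaldehyde 15 min, PBS pH 7.4 wash, 0.04% crystal violet 30 min, solubilized 2% Triton X-100, OD 595 nm. Mean of three independent experiments in triplicate; IC50 from sigmoid dose–response curve.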

[2] = tested on: HUVEC; test: Cytotoxicity against HUVEC after 48 hrs by WST1 assay; format: functional, cell-based; conditions: Homo sapiens
Outline: (§2)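 WST-1 viability: HUVEC seeded 3 × 10^3, MDA-MB-231 5 × 10^3 cells/well; compounds added one day after seeding at varied concentrations (up to 10 µM); after 48 h medium removed, WST-1 added, 1–2 h at 37 °C, OD 490 nm. Mean of three independent experiments, triplicate per concentration; IC50 from sigmoid dose–response fit.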

[3] = tested on: MDA-MB-231; test: Inhibition of cell proliferation of human MDA-MB-231 after 72 hrs by crystal violet adhesion based colorimetric assay; format: functional; conditions: MDA-MB-231, 72 h; outline: as §1
[4] = tested on: MDA-MB-231; test: Cytotoxicity against human MDA-MB-231 after 48 hrs by WST1 assay; format: functional, cell-based; conditions: MDA-MB-231, 48 h; outline: as §2
[5] = target: Neuropilin-1 (Homo sapiens) (UniProt O14786); test: Inhibition of biotinylated VEGFA165 binding to NRP1 (unknown origin) at 10 uM by chemiluminescent assay
Outline: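 NRP-1 coated overnight at 0.2 µg/mL in PBS, 4 °C; washed PBS/0.5% Tween 20, blocked 0.5% BSA 2 h 37 °C. Compound preincubated 1 h at 37 °C, then biotinylated VEGF-A165 with 4 µg/mL heparin 2 h at 37 °C; chemiluminescent read-out; percent displacement of bound tracer at 10 µM.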

Chain of Neuropilin-1 (Homo sapiens) (O14786 whole entry): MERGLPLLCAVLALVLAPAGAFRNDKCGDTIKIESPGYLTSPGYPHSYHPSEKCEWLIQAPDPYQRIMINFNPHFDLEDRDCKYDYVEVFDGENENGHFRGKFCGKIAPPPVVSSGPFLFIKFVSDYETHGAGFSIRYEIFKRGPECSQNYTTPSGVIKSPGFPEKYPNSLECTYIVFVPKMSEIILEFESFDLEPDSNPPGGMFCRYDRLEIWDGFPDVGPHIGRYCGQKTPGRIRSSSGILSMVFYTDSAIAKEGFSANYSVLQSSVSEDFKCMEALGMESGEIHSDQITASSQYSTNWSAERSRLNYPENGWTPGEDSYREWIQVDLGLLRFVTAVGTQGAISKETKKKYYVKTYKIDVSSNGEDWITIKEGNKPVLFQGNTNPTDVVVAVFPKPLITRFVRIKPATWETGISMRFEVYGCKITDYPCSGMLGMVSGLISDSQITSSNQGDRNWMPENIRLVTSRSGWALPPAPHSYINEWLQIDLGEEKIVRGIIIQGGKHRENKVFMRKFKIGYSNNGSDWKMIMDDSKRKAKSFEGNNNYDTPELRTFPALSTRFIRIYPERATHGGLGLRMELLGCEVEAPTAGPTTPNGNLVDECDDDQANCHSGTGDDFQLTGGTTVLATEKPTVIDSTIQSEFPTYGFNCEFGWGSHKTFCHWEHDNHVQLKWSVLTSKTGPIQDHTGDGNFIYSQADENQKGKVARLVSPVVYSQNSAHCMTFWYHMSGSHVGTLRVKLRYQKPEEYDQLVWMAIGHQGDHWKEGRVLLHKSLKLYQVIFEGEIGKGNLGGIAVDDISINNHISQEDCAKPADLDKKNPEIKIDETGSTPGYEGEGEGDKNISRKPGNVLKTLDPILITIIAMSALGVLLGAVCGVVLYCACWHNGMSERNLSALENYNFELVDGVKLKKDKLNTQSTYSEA

| Compound | IC50 [1] [µM] | IC50 [2] [µM] | IC50 [3] [µM] | IC50 [4] [µM] | inhibition [5] [%] |
| --- | --- | --- | --- | --- | --- |
| O=C(NC(=S)Nc1cccc(-c2nc3ccccc3[nH]2)c1)c1ccc2c(c1)OCO2 | 0.3 | 0.3 | 6 | 6 | 46 |
| O=C(NC(=S)Nc1cccc(-c2nc3ccccc3[nH]2)c1)c1ccc2c(c1)OCCO2 | < 0.1 | 0.05 | 0.5 | 0.4 | 38 |
| N#Cc1ccc2[nH]c(-c3cccc(NC(=S)NC(=O)c4ccc5c(c4)OCCO5)c3)nc2c1 |  | 1 |  | > 10 | 0 |
| COc1ccc(C(=O)NC(=S)Nc2cccc(-c3nc4ccccc4[nH]3)c2)cc1OC | 5 | 6 | 10 | > 10 |  |
| O=C(NC(=S)Nc1cccc(-c2nc3ccccc3[nH]2)c1)c1ccccc1 | > 10 | > 10 | > 10 | > 10 |  |
| O=C(NC(=S)Nc1cccc(-c2nc3ccccc3s2)c1)c1ccc2c(c1)OCO2 | 0.9 | 1 | 8 | 10 | 14 |
| Cc1ccc(-c2nc3ccccc3[nH]2)cc1NC(=S)NC(=O)c1ccc2c(c1)OCO2 | 0.75 | 1.5 | 6 | 6 |  |
| S=C(NCc1ccc2c(c1)OCO2)Nc1cccc(-c2nc3ccccc3[nH]2)c1 | > 10 | > 10 | > 10 | > 10 |  |
| Cc1ccc(-c2nc3ccccc3s2)cc1NC(=S)NC(=O)c1ccc2c(c1)OCO2 | 5 | 5 | > 10 | > 10 |  |
| Cc1ccc(-c2nc3ccccc3[nH]2)cc1NC(=S)NCc1ccc2c(c1)OCO2 | > 10 | > 10 | > 10 | > 10 |  |
| N#Cc1ccc2[nH]c(-c3cccc(NC(=S)NC(=O)c4ccc5c(c4)OCO5)c3)nc2c1 | 6 |  |  |  | 37 |
| COc1ccc(C(=O)NC(=O)Nc2cccc(-c3nc4ccccc4[nH]3)c2)cc1OC | 8 | 8 |  |  |  |
| Cc1ccc(-c2nc3ccccc3[nH]2)cc1NC(=S)NC(=O)c1ccccc1 | > 10 | > 10 | > 10 | > 10 |  |
| Cc1ccc(-c2nc3ccccc3[nH]2)cc1NC(=S)NC(=O)c1ccc2c(c1)OCCO2 | 0.15 | 0.24 | 0.5 | 0.53 | 34 |
| O=C(NC(=S)Nc1cccc(-c2nc3ccccc3s2)c1)c1ccc2c(c1)OCCO2 | 2.6 | 2.6 | > 10 | > 10 |  |
| Cc1ccc(-c2nc3cc(F)ccc3[nH]2)cc1NC(=S)NC(=O)c1ccc2c(c1)OCO2 | > 10 | > 10 |  |  |  |
| CCOc1ccc(C(=O)NC(=S)Nc2cccc(-c3nc4ccccc4[nH]3)c2)cc1OCC | 8 | 8 |  |  | 14 |
| CCOc1ccc(C(=O)NC(=S)Nc2cc(-c3nc4ccccc4[nH]3)ccc2C)cc1OCC | 6 |  |  |  | 32 |
